# ChEMBL document CHEMBL3600357 (J Med Chem, 2015)
# pIC50, pKi: −log10 of the molar value. Calls of active or inactive are those of the source. No cut-off for these calls is given here.
# Key:
# [1] = Octanol water partition coefficient, logP of the compound; type: physicochemical
# Rattus norvegicus [2] = assay: AUC in Sprague-Dawley rat at 3 mg/kg, po; type: ADME, organism-based; settings: in vivo
# How it was run: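 Sprague-Dawley rats. IV dose given as a solution in NMP:PEG200 (10:90); 3 mg/kg PO given as a suspension in CMC:water:Tween (0.5:99:0.5). AUC and Cmax dose-normalized to 1 mg/kg. Mean ± SD from four rats.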
# [3] = Protein binding in Sprague-Dawley rat plasma by equilibrium dialysis method; type: ADME, cell-free; settings: read-out: PPB
# How it was run: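 Rat plasma protein binding by rapid equilibrium dialysis (RED) in 100% plasma.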
# [4] = target: E3 ubiquitin-protein ligase Mdm2 (Mus musculus, UniProt P23804); assay: Inhibition of mouse MDM2 by TR-FRET assay
# [5] = Inhibition of rat MDM2 by TR-FRET assay
# Mus musculus = assay: AUC in OF1 mouse at 3 mg/kg, po; type: ADME, organism-based; settings: in vivo
# [6] = Protein binding in OF1 mouse plasma by equilibrium dialysis method; type: ADME, cell-free; settings: read-out: PPB
# [7] = Terminal half life in beagle dog at 0.1 mg/kg, iv; type: ADME, organism-based, Canis lupus familiaris; settings: in vivo, read-out: beta t1/2 (converted)
# Canis familiaris = assay: AUC in beagle dog at 0.3 mg/kg, po; type: ADME, organism-based, Canis lupus familiaris; settings: in vivo
# [8] = Cmax in beagle dog at 0.3 mg/kg, po; type: ADME, organism-based, Canis lupus familiaris; design: dose 0.3 mg/kg, route oral; settings: in vivo
# [9] = Terminal half life in cynomolgus monkey at 0.1 mg/kg, iv; type: ADME, organism-based, Macaca fascicularis; settings: in vivo, read-out: beta t1/2 (converted)
# Cynomolgus monkey [10] = assay: AUC in cynomolgus monkey at 0.3 mg/kg, po; type: ADME, organism-based, Macaca fascicularis; settings: in vivo
# Cynomolgus monkey [11] = assay: Oral bioavailability in cynomolgus monkey at 0.3 mg/kg; type: ADME, organism-based, Macaca fascicularis; settings: in vivo
# [12] = Protein binding in cynomolgus monkey plasma by equilibrium dialysis method; type: ADME, cell-free, Macaca fascicularis; settings: read-out: PPB
# [13] = Inhibition of Ras (unknown origin) assessed as inhibition of Ras-Raf interaction by TR-FRET assay; design: species or system Homo sapiens
# [14] = target: T1, Apoptosis regulator Bcl-2 (Homo sapiens, UniProt P10415); assay: Inhibition of Bcl2 (unknown origin) assessed as inhibition of Bcl2-Bak interaction by TR-FRET assay
# [15] = target: T1, Apoptosis regulator Bcl-2; assay: Inhibition of Bcl2 (unknown origin) assessed as inhibition of Bcl2-Bad interaction by TR-FRET assay
# [16] = target: Induced myeloid leukemia cell differentiation protein Mcl-1 (Homo sapiens, UniProt Q07820); assay: Inhibition of Mcl1 (unknown origin) assessed as inhibition of Mcl1-Bak interaction by TR-FRET assay
# [17] = target: Baculoviral IAP repeat-containing protein 2 (Homo sapiens, UniProt Q13490); assay: Inhibition of cIAP (unknown origin) assessed as inhibition of cIAP-BIR3 interaction by TR-FRET assay
# HCT-116 [18] = assay: Inhibition of cell proliferation of human HCT116 cells expressing p53
# HCT-116 [19] = assay: Inhibition of cell proliferation of human HCT116 cells deficient with p53 gene
# [20] = Inhibition of cell proliferation of human SJSA1 cells expressing p53; settings: SJSA-1
# [21] = Inhibition of cell proliferation of human Saos2 cells deficient with p53 gene; settings: SAOS-2
# Rattus norvegicus [22] = assay: In-vivo inhibition of MDM2/p53 interaction in human SJSA1 cells xenografted rat assessed as increase in p21 mRNA level at 30 mg/kg, po measured within 72 hrs post dose by qRT-PCR method; type: functional, organism-based; settings: SJSA-1
# How it was run: (§1)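 SJSA-1 (MDM2-amplified) tumour-bearing rats were dosed at 30 mg/kg. Tumour samples were collected over time, and p21, MDM2 and PUMA mRNA were measured as p53 pharmacodynamic markers, alongside compound levels.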
# Rattus norvegicus [23] = assay: In-vivo inhibition of MDM2/p53 interaction in human SJSA1 cells xenografted rat assessed as increase in MDM2 mRNA level at 30 mg/kg, po measured within 72 hrs post dose by qRT-PCR method; type: functional, organism-based; settings: SJSA-1; how it was run: as §1
# Rattus norvegicus [24] = assay: Toxicity in human SJSA1 cells xenografted dosed rat assessed as drug toleration dosed orally on daily basis under q24h regime; type: organism-based, SJSA-1; settings: in vivo, po
# How it was run: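 Rats bearing MDM2-amplified SJSA-1 human tumours, treated daily. Tolerability was monitored during treatment. Histopathology for compound-related findings was performed at the 30 mg/kg daily dose.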
# Rattus norvegicus [25] = assay: Toxicity in human SJSA1 cells xenografted dosed rat assessed as induction of histopathological changes at 30 mg/kg, po qd; type: organism-based, SJSA-1; settings: in vivo
# How it was run: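 Daily treatment of SJSA-1 tumour-bearing rats; histopathology was performed on the 30 mg/kg daily dose group to look for compound-related findings.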
# Rattus norvegicus [26] = organism: Rattus norvegicus; assay: Toxicity in rat assessed as changes in heart parameters; type: organism-based; settings: in vivo
# Rattus norvegicus [27] = organism: Rattus norvegicus; assay: Toxicity in female rat assessed as changes in adrenal gland parameters; type: organism-based; settings: in vivo
# Rattus norvegicus [28] = organism: Rattus norvegicus; assay: Toxicity in rat assessed as induction of structural changes in testes tubular epithelium; type: organism-based, Testis; settings: in vivo
# Rattus norvegicus [29] = organism: Rattus norvegicus; assay: Toxicity in rat testes assessed as effect on proliferative cells; type: organism-based, Testis; settings: in vivo
# Rattus norvegicus [30] = assay: Toxicity in human SJSA1 cells xenografted rat assessed as change in body weight at 5 mg/kg, po qd (reference value: 1.9 to 6.8%); type: organism-based, SJSA-1; settings: in vivo
# Rattus norvegicus [31] = assay: Toxicity in human SJSA1 cells xenografted rat assessed as change in body weight at 30 mg/kg, po dosed three times per week (reference value: 1.9 to 6.8%); type: organism-based, SJSA-1; settings: in vivo
# Rattus norvegicus [32] = assay: Toxicity in human SJSA1 cells xenografted rat assessed as change in body weight at 70 mg/kg, po dosed three times per week (reference value: 1.9 to 6.8%); type: organism-based, SJSA-1; settings: in vivo
# Rattus norvegicus [33] = assay: Toxicity in human SJSA1 cells xenografted rat assessed as mouse survival at 10 mg/kg, po qd; type: organism-based, SJSA-1; settings: in vivo
# How it was run: (§2)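 Tolerability was monitored in SJSA-1 tumour-bearing rats during the daily and 3qw (Monday, Wednesday, Friday) treatment schedules. Histopathology was done on all 3qw doses and on the 30 mg/kg daily group.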
# Rattus norvegicus [34] = assay: Toxicity in human SJSA1 cells xenografted rat assessed as mouse survival at 20 mg/kg, po qd; type: organism-based, SJSA-1; settings: in vivo; how it was run: as §2
# Rattus norvegicus [35] = assay: Toxicity in human SJSA1 cells xenografted rat assessed as mouse survival at 30 mg/kg, po qd; type: organism-based, SJSA-1; settings: in vivo; how it was run: as §2
# [36] = AUC (0 to 24 hrs) in human SJSA1 cells xenografted rat assessed as mouse survival at 5 mg/kg, po qd; type: ADME, organism-based, SJSA-1; design: time < 24 hr, dose 5 mg/kg, route oral; settings: in vivo
# How it was run: (§3)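 Rats bearing MDM2-amplified human SJSA-1 tumors, dosed orally either daily or 3qw (Monday, Wednesday, Friday). Plasma exposure reported as AUC0-24, plus AUC0-48 for the 3qw schedule.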
# [37] = AUC (0 to 24 hrs) in human SJSA1 cells xenografted rat assessed as mouse survival at 30 mg/kg, po qd; type: ADME, organism-based, SJSA-1; design: time < 24 hr, dose 30 mg/kg, route oral; settings: in vivo; how it was run: as §3
# [38] = AUC (0 to 24 hrs) in human SJSA1 cells xenografted rat assessed as mouse survival at 30 mg/kg, po dosed 3 times per week; type: ADME, organism-based, SJSA-1; design: dose 30 mg/kg, time < 24 hr, route oral; settings: in vivo; how it was run: as §3
# [39] = AUC (0 to 48 hrs) in human SJSA1 cells xenografted rat assessed as mouse survival at 30 mg/kg, po dosed 3 times per week; type: ADME, organism-based, SJSA-1; design: time < 48 hr, dose 30 mg/kg, route oral; settings: in vivo; how it was run: as §3
# [40] = AUC (0 to 24 hrs) in human SJSA1 cells xenografted rat assessed as mouse survival at 70 mg/kg, po dosed 3 times per week; type: ADME, organism-based, SJSA-1; design: time < 24 hr, dose 70 mg/kg, route oral; settings: in vivo; how it was run: as §3
# [41] = AUC (0 to 48 hrs) in human SJSA1 cells xenografted rat assessed as mouse survival at 70 mg/kg, po dosed 3 times per week; type: ADME, organism-based, SJSA-1; design: time < 48 hr, dose 70 mg/kg, route oral; settings: in vivo; how it was run: as §3
# T1 sequence (P10415 whole entry): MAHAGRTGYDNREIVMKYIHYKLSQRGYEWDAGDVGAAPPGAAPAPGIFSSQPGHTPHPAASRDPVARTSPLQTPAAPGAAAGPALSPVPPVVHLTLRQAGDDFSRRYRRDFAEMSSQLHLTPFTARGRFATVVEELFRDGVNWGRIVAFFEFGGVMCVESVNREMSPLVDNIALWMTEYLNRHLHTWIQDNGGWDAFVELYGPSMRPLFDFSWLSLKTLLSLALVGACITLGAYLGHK
# Sequence of Baculoviral IAP repeat-containing protein 2 (Q13490 whole entry): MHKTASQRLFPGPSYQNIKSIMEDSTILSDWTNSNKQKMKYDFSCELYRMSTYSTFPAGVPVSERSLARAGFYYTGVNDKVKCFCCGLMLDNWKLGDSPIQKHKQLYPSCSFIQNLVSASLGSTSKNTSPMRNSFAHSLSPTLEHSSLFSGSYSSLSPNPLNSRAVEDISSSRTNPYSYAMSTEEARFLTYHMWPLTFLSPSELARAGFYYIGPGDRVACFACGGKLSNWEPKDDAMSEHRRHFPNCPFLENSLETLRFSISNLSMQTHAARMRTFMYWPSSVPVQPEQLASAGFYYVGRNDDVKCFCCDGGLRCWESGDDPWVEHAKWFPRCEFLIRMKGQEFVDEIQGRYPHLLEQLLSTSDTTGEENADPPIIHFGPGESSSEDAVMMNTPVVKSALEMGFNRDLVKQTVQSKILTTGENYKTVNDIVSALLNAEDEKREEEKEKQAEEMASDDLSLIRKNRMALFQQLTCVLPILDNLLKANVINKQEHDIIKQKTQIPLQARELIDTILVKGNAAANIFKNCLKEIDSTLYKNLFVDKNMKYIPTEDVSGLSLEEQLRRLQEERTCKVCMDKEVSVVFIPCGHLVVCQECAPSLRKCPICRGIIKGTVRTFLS
# Sequence of E3 ubiquitin-protein ligase Mdm2 (P23804 whole entry): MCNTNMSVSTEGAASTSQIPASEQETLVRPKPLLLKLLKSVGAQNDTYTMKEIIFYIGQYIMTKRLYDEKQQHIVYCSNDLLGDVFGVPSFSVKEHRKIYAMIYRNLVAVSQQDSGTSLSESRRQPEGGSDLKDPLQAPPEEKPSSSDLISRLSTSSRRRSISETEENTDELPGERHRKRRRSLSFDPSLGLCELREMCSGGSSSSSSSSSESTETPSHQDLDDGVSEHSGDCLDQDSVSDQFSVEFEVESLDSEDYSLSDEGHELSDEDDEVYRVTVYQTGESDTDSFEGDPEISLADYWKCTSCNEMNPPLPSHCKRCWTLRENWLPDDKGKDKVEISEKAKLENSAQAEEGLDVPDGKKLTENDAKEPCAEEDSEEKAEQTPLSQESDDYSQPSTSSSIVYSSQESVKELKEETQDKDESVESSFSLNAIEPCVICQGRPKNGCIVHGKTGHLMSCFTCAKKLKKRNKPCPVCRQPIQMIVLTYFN
# Sequence of Induced myeloid leukemia cell differentiation protein Mcl-1 (Q07820 whole entry): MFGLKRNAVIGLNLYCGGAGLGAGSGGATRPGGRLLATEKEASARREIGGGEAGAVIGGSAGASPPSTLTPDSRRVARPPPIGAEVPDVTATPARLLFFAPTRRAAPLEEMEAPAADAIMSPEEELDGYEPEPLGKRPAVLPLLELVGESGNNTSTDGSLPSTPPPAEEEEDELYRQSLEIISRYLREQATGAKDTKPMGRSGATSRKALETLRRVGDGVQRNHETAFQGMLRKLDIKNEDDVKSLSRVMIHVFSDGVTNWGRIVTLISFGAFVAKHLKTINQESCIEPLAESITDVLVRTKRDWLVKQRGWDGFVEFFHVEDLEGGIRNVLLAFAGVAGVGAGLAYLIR
smiles,measurement,setting,value
COc1cc2c(cc1OC(C)C)[C@H](c1ccc(Cl)cc1)N(c1ccc(N(C)C[C@H]3CC[C@H](N4CCN(C)C(=O)C4)CC3)cc1)C(=O)C2 [CGM-097],logP,[1],5.8
same,AUC,Rattus norvegicus [2],2.779 µM·h
same,fraction unbound,[3],< 0.01
same,pKi,[4],7.18
same,pKi,[5],7.32
same,AUC,Mus musculus,3.337 µM·h
same,fraction unbound,[6],< 0.01
same,half-life,[7],19.8 h
same,AUC,Canis familiaris,5.993 µM·h
same,Cmax,[8],251 nM
same,half-life,[9],8.3 h
same,AUC,Cynomolgus monkey [10],3.73 µM·h
same,F,Cynomolgus monkey [11],57%
same,fraction unbound,[12],< 0.01
same,pIC50,[13],5.35
same,pIC50,[14],< 4.30
same,pIC50,[15],< 4.30
same,pIC50,[16],< 4.30
same,pIC50,[17],< 4.30
same,pIC50,HCT-116 [18],6.34
same,pIC50,HCT-116 [19],4.80
same,pIC50,[20],6.45
same,pIC50,[21],4.69
same,inhibition,Rattus norvegicus [22],Active
same,inhibition,Rattus norvegicus [23],Active
same,Activity,Rattus norvegicus [24],Non-toxic
same,Activity,Rattus norvegicus [25],Non-toxic
same,Activity,Rattus norvegicus [26],Toxic
same,Activity,Rattus norvegicus [27],Toxic
same,Activity,Rattus norvegicus [28],Toxic
same,Activity,Rattus norvegicus [29],Non-toxic
same,Activity,Rattus norvegicus [30],2.8%
same,Activity,Rattus norvegicus [31],4.5%
same,Activity,Rattus norvegicus [32],7%
same,Activity,Rattus norvegicus [33],Non-toxic
same,Activity,Rattus norvegicus [34],Non-toxic
same,Activity,Rattus norvegicus [35],Non-toxic
same,AUC at 24 h,[36],34 µM·h
same,AUC at 24 h,[37],421 µM·h
same,AUC at 24 h,[38],230 µM·h
same,AUC at 48 h,[39],381 µM·h
same,AUC at 24 h,[40],616 µM·h
same,AUC at 48 h,[41],1040 µM·h
